Laboratory results: ChEMBL document CHEMBL1125874, “N-(4-Isoxazolylthiazol-2-yl)oxamic acid derivatives as potent orally active antianaphylactic agents” (1991)
Activity calls are given as the source filed them.

Test system: Cavia porcellus
Assay: Aantianaphylactic activity at the bronchopulmonary level against IgG-mediated APA model of guinea pig when administered intraperitoneally.
Format: functional
Settings: ip
Procedure, shortened: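 Guinea pigs (either sex, 300-400 g) sensitized by a single ip dose of ovoalbumin in liquid petrolatum (20 mg/mL). Tested 3 weeks later. Drug given ip in 2% gum arabic (5 mL/kg) 30 min before aerosol challenge with 2% ovoalbumin. Read-out is delay to severe dyspnea in seconds, with 3 min cutoff. ED50 by linear regression.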

| Structure (SMILES) | ED50 [mg/kg] |
| --- | --- |
| CCOCCOC(=O)C(=O)Nc1nc(-c2cc(C)no2)cs1 [ASOBAMAST] | 185 |
| O=C([O-])c1cc(=O)c2c(OCC(O)COc3cccc4oc(C(=O)[O-])cc(=O)c34)cccc2o1.[Na+].[Na+] [CROMOLYN SODIUM] | > 1000 |

Species: Cavia porcellus
Assay: Inhibitory effect on Antigen-induced SRS-A (slow reacting substance of anaphylaxis) like material release from sensitized guinea pig lung fragments at a concentration of 10 E -4 M
Format: functional
Settings: not given
Procedure, shortened: (§1)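 Lungs from ovoalbumin-sensitized guinea pigs were taken at 3 weeks and minced in Krebs' solution (0.1 g tissue/mL). Suspension incubated 15 min at 37 °C. Drug added, then ovoalbumin 1 μg 5 min later, for 15 min at 37 °C. SRS-A-like activity of the filtrate assayed on isolated guinea pig ileum, as % inhibition versus saline controls.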

| Structure (SMILES) | Inhibition [%] |
| --- | --- |
| O=C([O-])c1cc(=O)c2c(OCC(O)COc3cccc4oc(C(=O)[O-])cc(=O)c34)cccc2o1.[Na+].[Na+] [CROMOLYN SODIUM] | 46 |

Species: Cavia porcellus
Assay: Inhibitory effect on Antigen-induced SRS-A (slow reacting substance of anaphylaxis) like material release from sensitized guinea pig lung fragments at a concentration of 10 E -5 M
Format: functional
Settings: not given
Procedure, shortened: as §1

| Structure (SMILES) | Inhibition [%] |
| --- | --- |
| CCOCCOC(=O)C(=O)Nc1nc(-c2cc(C)no2)cs1 [ASOBAMAST] | 52 |
| O=C([O-])c1cc(=O)c2c(OCC(O)COc3cccc4oc(C(=O)[O-])cc(=O)c34)cccc2o1.[Na+].[Na+] [CROMOLYN SODIUM] | 38 |

Species: Cavia porcellus
Assay: Inhibitory effect on Antigen-induced SRS-A (slow reacting substance of anaphylaxis) like material release from sensitized guinea pig lung fragments at a concentration of 10 E -6 M
Format: functional
Settings: not given
Procedure, shortened: as §1

| Structure (SMILES) | Inhibition [%] |
| --- | --- |
| CCOCCOC(=O)C(=O)Nc1nc(-c2cc(C)no2)cs1 [ASOBAMAST] | 48 |
| O=C([O-])c1cc(=O)c2c(OCC(O)COc3cccc4oc(C(=O)[O-])cc(=O)c34)cccc2o1.[Na+].[Na+] [CROMOLYN SODIUM] | 20 |

Species: Cavia porcellus
Assay: Inhibitory effect on Antigen-induced SRS-A (slow reacting substance of anaphylaxis) like material release from sensitized guinea pig lung fragments at a concentration of 10 E -8 M
Format: functional
Settings: not given
Procedure, shortened: as §1

| Structure (SMILES) | Inhibition [%] |
| --- | --- |
| CCOCCOC(=O)C(=O)Nc1nc(-c2cc(C)no2)cs1 [ASOBAMAST] | 18 |

Test system: Rattus norvegicus
Assay: Antianaphylactic activity against IgE-mediated rat passive cutaneous anaphylaxis (PCA) model after intraperitoneal administration.
Format: functional
Settings: ip
Procedure, shortened: (§2)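 Female Sprague-Dawley rats (~200 g) received rat anti-ovoalbumin IgE antiserum intradermally at four back sites. Drug in 2% gum arabic given po (10 mL/kg) 10 min or ip (5 mL/kg) 5 min before challenge. Blue-spot area measured at 30 min versus vehicle controls. ED50 by linear regression on at least three doses.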

| Structure (SMILES) | ED50 [mg/kg] |
| --- | --- |
| Cc1cc(-c2csc(NC(=O)C(=O)O)n2)on1.NCCCC[C@H](N)C(=O)O | 0.3 |
| CCOCCOC(=O)C(=O)Nc1nc(-c2cc(OCc3ccccc3)no2)cs1 | 3.7 |
| CCOCCOC(=O)C(=O)Nc1nc(-c2cc(Br)no2)c(CC)s1 | 3 |
| NCCO.O=C(O)C(=O)Nc1nc(-c2cc(-c3c(F)cccc3Cl)no2)cs1 | 2.4 |
| NCCCC[C@H](N)C(=O)O.O=C(O)C(=O)Nc1nc(-c2conc2-c2ccccc2)cs1 | > 100 |
| NCCCC[C@H](N)C(=O)O.O=C(O)C(=O)Nc1nc(-c2cc(Br)no2)cs1 | 0.5 |
| NCCCC[C@H](N)C(=O)O.O=C(O)C(=O)Nc1nc(-c2cc(-c3ccccc3)no2)cs1 | 0.24 |
| CCOCCOC(=O)C(=O)Nc1nc(-c2c(-c3ccccc3)noc2C)cs1 | > 10 |
| O=C(O)C(=O)Nc1nc(-c2cc(Br)no2)cs1 | 3 |
| CCOC(=O)C(=O)Nc1nc(-c2cc(Br)no2)cs1 | 12 |
| NCCO.O=C(O)C(=O)Nc1nc(-c2cc(Br)no2)cs1 | 7 |
| CCOCCOC(=O)C(=O)Nc1nc(-c2cc(-c3c(F)cccc3Cl)no2)cs1 | 1.1 |
| CCOCCOC(=O)C(=O)Nc1nc(-c2conc2C)cs1 | > 100 |
| CCOCCOC(=O)C(=O)Nc1nc(-c2c(-c3c(F)cccc3Cl)noc2C)cs1 | > 10 |
| CCOCCOC(=O)C(=O)Nc1nc(-c2cc(COC)no2)cs1 | 2.4 |
| NCCO.O=C(O)C(=O)Nc1nc(-c2cc(CO)on2)cs1 | > 100 |
| Cc1cc(-c2csc(NC(=O)C(=O)O)n2)no1.NCCCC[C@H](N)C(=O)O | 1.7 |
| CCOCCOC(=O)C(=O)Nc1nc(-c2cc(Br)no2)cs1 | 11 |

| Structure (SMILES) | ED50 [mg/kg] |
| --- | --- |
| CCOCCOC(=O)C(=O)Nc1nc(-c2cc(CO)on2)cs1 | 1.8 |
| NCCO.O=C(O)C(=O)Nc1nc(-c2cc(CO)no2)cs1 | 0.007 |
| CCOCCOC(=O)C(=O)Nc1nc(-c2cc(C)no2)cs1 [ASOBAMAST] | 0.04 |
| CC(C)(C)OC(=O)C(=O)Nc1nc(-c2cc(-c3ccccc3)no2)cs1 | 9 |
| CCOCCOC(=O)C(=O)Nc1nc(-c2cc(OC)no2)cs1 | 3 |
| CCOCCOC(=O)C(=O)Nc1nc(-c2cc(Cl)no2)cs1 | 6 |
| NCCO.O=C(O)C(=O)Nc1nc(-c2cc(-c3ccccc3)on2)cs1 | 0.23 |
| NCCO.O=C(O)C(=O)Nc1nc(-c2cc(Cl)no2)cs1 | > 30 |
| O=C(Nc1nc(-c2cc(-c3c(F)cccc3Cl)no2)cs1)C(=O)OCc1ccccc1 | > 30 |
| CCOCCOC(=O)C(=O)Nc1nc(-c2cc(C(=O)OCC)no2)cs1 | 0.08 |
| NCCO.O=C(O)C(=O)Nc1nc(-c2conc2-c2c(F)cccc2Cl)cs1 | 30 |
| COc1cc(-c2csc(NC(=O)C(=O)O)n2)on1.NCCO | 1.2 |
| CCOCCOC(=O)C(=O)Nc1nc(-c2cc(-c3ccccc3)on2)cs1 | 0.2 |
| COCCOC(=O)C(=O)Nc1nc(-c2cc(Br)no2)cs1 | 7 |
| CCOCCOC(=O)C(=O)Nc1nc(-c2cc(C)on2)cs1 | 1.3 |
| O=C([O-])c1cc(=O)c2c(OCC(O)COc3cccc4oc(C(=O)[O-])cc(=O)c34)cccc2o1.[Na+].[Na+] [CROMOLYN SODIUM] | 12 |
| CCOC(=O)C(=O)Nc1nc(-c2cc(C)no2)cs1 | 0.2 |
| NCCO.O=C(O)C(=O)Nc1nc(-c2cc(-c3ccccc3)no2)cs1 | 0.24 |

Test system: Rattus norvegicus
Assay: Antianaphylactic activity against IgE-mediated rat passive cutaneous anaphylaxis (PCA) model after oral administration.
Format: functional
Settings: not given
Procedure, shortened: as §2

| Structure (SMILES) | ED50 [mg/kg] |
| --- | --- |
| Cc1cc(-c2csc(NC(=O)C(=O)O)n2)on1.NCCCC[C@H](N)C(=O)O | 6 |
| CCOCCOC(=O)C(=O)Nc1nc(-c2cc(OCc3ccccc3)no2)cs1 | > 100 |
| CCOCCOC(=O)C(=O)Nc1nc(-c2cc(Br)no2)c(CC)s1 | 9 |
| NCCO.O=C(O)C(=O)Nc1nc(-c2cc(-c3c(F)cccc3Cl)no2)cs1 | > 30 |
| NCCCC[C@H](N)C(=O)O.O=C(O)C(=O)Nc1nc(-c2conc2-c2ccccc2)cs1 | > 100 |
| NCCCC[C@H](N)C(=O)O.O=C(O)C(=O)Nc1nc(-c2cc(Br)no2)cs1 | 8 |
| NCCCC[C@H](N)C(=O)O.O=C(O)C(=O)Nc1nc(-c2cc(-c3ccccc3)no2)cs1 | 2.4 |
| CCOCCOC(=O)C(=O)Nc1nc(-c2c(-c3ccccc3)noc2C)cs1 | > 100 |
| O=C(O)C(=O)Nc1nc(-c2cc(Br)no2)cs1 | > 30 |
| CCOC(=O)C(=O)Nc1nc(-c2cc(Br)no2)cs1 | > 100 |
| NCCO.O=C(O)C(=O)Nc1nc(-c2cc(Br)no2)cs1 | > 30 |
| CCOCCOC(=O)C(=O)Nc1nc(-c2cc(-c3c(F)cccc3Cl)no2)cs1 | > 30 |
| CCOCCOC(=O)C(=O)Nc1nc(-c2conc2C)cs1 | > 100 |
| CCOCCOC(=O)C(=O)Nc1nc(-c2c(-c3c(F)cccc3Cl)noc2C)cs1 | > 30 |
| CCOCCOC(=O)C(=O)Nc1nc(-c2cc(COC)no2)cs1 | 0.7 |
| NCCO.O=C(O)C(=O)Nc1nc(-c2cc(CO)on2)cs1 | > 30 |
| Cc1cc(-c2csc(NC(=O)C(=O)O)n2)no1.NCCCC[C@H](N)C(=O)O | 17 |
| CCOCCOC(=O)C(=O)Nc1nc(-c2cc(Br)no2)cs1 | > 30 |

| Structure (SMILES) | ED50 [mg/kg] |
| --- | --- |
| CCOCCOC(=O)C(=O)Nc1nc(-c2cc(CO)on2)cs1 | 14 |
| NCCO.O=C(O)C(=O)Nc1nc(-c2cc(CO)no2)cs1 | 0.7 |
| CCOCCOC(=O)C(=O)Nc1nc(-c2cc(C)no2)cs1 [ASOBAMAST] | 1.3 |
| CC(C)(C)OC(=O)C(=O)Nc1nc(-c2cc(-c3ccccc3)no2)cs1 | 7 |
| CCOCCOC(=O)C(=O)Nc1nc(-c2cc(OC)no2)cs1 | 11 |
| CCOCCOC(=O)C(=O)Nc1nc(-c2cc(Cl)no2)cs1 | > 30 |
| NCCO.O=C(O)C(=O)Nc1nc(-c2cc(-c3ccccc3)on2)cs1 | 2.6 |
| NCCO.O=C(O)C(=O)Nc1nc(-c2cc(Cl)no2)cs1 | > 30 |
| O=C(Nc1nc(-c2cc(-c3c(F)cccc3Cl)no2)cs1)C(=O)OCc1ccccc1 | > 30 |
| CCOCCOC(=O)C(=O)Nc1nc(-c2cc(C(=O)OCC)no2)cs1 | 1.9 |
| NCCO.O=C(O)C(=O)Nc1nc(-c2conc2-c2c(F)cccc2Cl)cs1 | > 100 |
| COc1cc(-c2csc(NC(=O)C(=O)O)n2)on1.NCCO | 8 |
| CCOCCOC(=O)C(=O)Nc1nc(-c2cc(-c3ccccc3)on2)cs1 | 13 |
| COCCOC(=O)C(=O)Nc1nc(-c2cc(Br)no2)cs1 | > 100 |
| CCOCCOC(=O)C(=O)Nc1nc(-c2cc(C)on2)cs1 | 2 |
| CCOC(=O)C(=O)Nc1nc(-c2cc(C)no2)cs1 | 0.7 |
| NCCO.O=C(O)C(=O)Nc1nc(-c2cc(-c3ccccc3)no2)cs1 | 0.6 |

Test system: Rattus norvegicus
Assay: Antianaphylactic activity against IgE-mediated rat PCA model after oral administration; Not active
Format: functional, organism-based
Settings: not given
Procedure, shortened: as §2

| Structure (SMILES) | ED50 |
| --- | --- |
| O=C([O-])c1cc(=O)c2c(OCC(O)COc3cccc4oc(C(=O)[O-])cc(=O)c34)cccc2o1.[Na+].[Na+] [CROMOLYN SODIUM] | inactive |

Test system: Rattus norvegicus
Assay: Antianaphylactic activity at the bronchopulmonary level against IgE-mediated rat PPA model when administered intravenously.
Format: functional
Settings: iv
Procedure, shortened: (§3)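 Rats passively sensitized iv with anti-ovoalbumin serum (1 mL/rat). Challenge was iv ovoalbumin 4 mg/kg. Bronchoconstriction measured as air overflow (Konzett-Rössler). Drug given po in 2% gum arabic (10 mL/kg) 30 min before, or iv in 10% DMSO (1 mL/kg) 15 min before. ED50 by linear regression.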

| Structure (SMILES) | ED50 [mg/kg] |
| --- | --- |
| CCOCCOC(=O)C(=O)Nc1nc(-c2cc(C)no2)cs1 [ASOBAMAST] | 0.09 |
| O=C([O-])c1cc(=O)c2c(OCC(O)COc3cccc4oc(C(=O)[O-])cc(=O)c34)cccc2o1.[Na+].[Na+] [CROMOLYN SODIUM] | 0.82 |

Test system: Rattus norvegicus
Assay: Antianaphylactic activity at the bronchopulmonary level against IgE-mediated rat PPA model when administered orally.
Format: functional
Settings: po
Procedure, shortened: as §3

| Structure (SMILES) | ED50 [mg/kg] |
| --- | --- |
| CCOCCOC(=O)C(=O)Nc1nc(-c2cc(C)no2)cs1 [ASOBAMAST] | 4.7 |
| O=C([O-])c1cc(=O)c2c(OCC(O)COc3cccc4oc(C(=O)[O-])cc(=O)c34)cccc2o1.[Na+].[Na+] [CROMOLYN SODIUM] | > 100 |

Species: Cavia porcellus
Assay: Inhibitory effect on Antigen-induced SRS-A (slow reacting substance of anaphylaxis) like material release from sensitized guinea pig lung fragments at a concentration of 10 E -7 M
Format: functional
Settings: not given
Procedure, shortened: as §1

| Structure (SMILES) | Inhibition [%] |
| --- | --- |
| CCOCCOC(=O)C(=O)Nc1nc(-c2cc(C)no2)cs1 [ASOBAMAST] | 43 |
